Measurements collected from several papers.
Compare with care: the assays were run in different laboratories.

CC(C)[C@@H](CS(=O)(=O)C(C)C)N1C(=O)[C@@](C)(CC(=O)O)C[C@H](c2cccc(Cl)c2)[C@H]1c1ccc(Cl)cc1
AUC(0-inf) (FVB mouse, brain; intravenous, 20 mg/kg, single dose): 172 ng·h/mL

Cc1nc2ccc(OCc3ccc(C(F)(F)F)cc3)cc2[nH]1
AUC(0-inf) (male BALB/c mouse, plasma; intravenous, 1 mg/kg): 3800 ng·h/mL

CCn1c(=O)c(-c2cc(NC(=O)Nc3ccccc3)c(F)cc2Br)cc2cnc(NC)cc21
AUC (male mouse, plasma; oral, 15 mg/kg, single dose): 2310 ng·h/mL

O=C1CCC(N2Cc3cc(C4CCN(Cc5ccccc5)CC4)ccc3C2=O)C(=O)N1 (stereo not shown)
AUC(0-inf) (male CD-1 mouse, plasma; intravenous, 1 mg/kg): 355 ng·h/mL

CCOC(=O)c1c(NC(=O)CNC(C)C)sc2c1CCCCC2
AUC(0-inf) (male mouse, plasma; intraperitoneal, 100 mg/kg, single dose): 19300 ng·h/mL

CO[C@H]1/C=C/O[C@@]2(C)Oc3c(C)c(O)c4c(c3C2=O)C2=NC3(CCN(CC(C)C)CC3)NC2=C(NC(=O)/C(C)=C\C=C\[C@H](C)[C@H](O)[C@@H](C)[C@@H](O)[C@@H](C)[C@H](OC(C)=O)[C@@H]1C)C4=O
AUC (female CD-1 mouse, plasma; intravenous, 5 mg/kg): 8070 ng·h/mL

COc1cccc2c(N3CCC(CCP(=O)(O)O)CC3)ncnc12
AUC(0-inf) (female C57BL/6 mouse, serum; subcutaneous, 50 mg/kg): 18300 ng·h/mL

OCc1nc2ccc(NCc3ccc(C(F)(F)F)cc3)cc2[nH]1
AUC(0-inf) (male BALB/c mouse, plasma; intravenous, 1 mg/kg): 482 ng·h/mL

NCc1ccc(-c2nn(Cc3ccncc3)c3ccccc23)o1
AUC(0-t) (male CD-1 mouse, plasma; intraperitoneal, 30 mg/kg): 5240 ng·h/mL

CN(C)C(=O)c1cc2cnc(Nc3ccc(-c4ccc5c(=O)cc(N6CCOCC6)oc5c4)cc3)nc2n1C1CCCC1
AUC(0-inf) (BALB/c mouse, plasma; oral, 20 mg/kg): 2890 ng·h/mL

NCc1cc2c(cc1F)C(=O)N(C1CCC(=O)NC1=O)C2 (stereo not shown)
AUC(0-inf) (male CD-1 mouse, plasma; intravenous, 1 mg/kg): 149 ng·h/mL

OCc1ccc(-c2nn(Cc3ccccc3)c3ccccc23)o1
AUC(0-t) (male CD-1 mouse, plasma; oral, 10 mg/kg): 218 ng·h/mL

COCC(=O)N1CCc2[nH]c3c(Cl)c(Cl)ccc3c2[C@@H]1C
AUC(0-inf) (C57BL/6 mouse, blood; intravenous, 1 mg/kg): 3.28 µM·h
